Active and inactive are the calls of the source. The calls are words filed in the database; no cut-off is given here.
Legend:
Rattus norvegicus = experiment: Estimated oral dose depressing motor activity by 50% in rats(po); assay type: functional
Method in brief: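 Rats dosed orally; spontaneous motor activity recorded. The value is the estimated dose that lowers motor activity by 50%. Each test group held 5 to 10 animals. The protocol is the same as in the authors' earlier reports.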

Mus musculus [1] = experiment: Minimum effective dose was measured orally by antagonism of tetrabenazine-induced depression in mice(po); assay type: functional; conditions: read-out: MED
Method in brief: (§1)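 Mice given tetrabenazine to induce depression; test agent given orally to look for antagonism of that depression. The value is the minimum effective dose. Each test group held 5 to 10 animals. The protocol is the same as in the group's earlier publications.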

Mus musculus [2] = experiment: Intraperitoneal dose required for antagonism of d-amphetamine lethality in grouped mice (GAL); assay type: functional; conditions: ip
Method in brief: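 Mice housed in groups received drug intraperitoneally and were scored for protection against d-amphetamine-induced lethality. There were 5 to 10 animals per dose group. The ED50 was the dose protecting 50% of mice. 95% confidence limits came from Finney's arc-sine transformation method.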

Mus musculus [3] = experiment: Minimum effective dose was measured orally by antagonism of tetrabenazine-induced depression in mice(po); inact means compound is inactive.; assay type: functional, organism-based; method in brief: as §1
Mus musculus [4] = experiment: Oral dose required for antagonism of d-amphetamine lethality in grouped mice (GAL); assay type: functional
Method in brief: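 Drug was given orally to grouped mice challenged with d-amphetamine, and survival (protection from lethality) was recorded. Each test group had 5 to 10 animals. The result is an ED50 with 95% confidence limits, calculated by the arc-sine transformation method of Finney.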

Q: `CN(C)CCCN1c2ccccc2CCc2ccccc21` [IMIPRAMINE] was tested. Which MDD50 (Rattus norvegicus) did it give?
A: >50 mg/kg

Q: And the minimal effective dose (Mus musculus [1])?
A: 5 mg/kg

Q: Which results are given for `CN1CCN(C2=Nc3cc(Cl)ccc3Nc3ccccc32)CC1` [CLOZAPINE]?
A: ED50 (Mus musculus [2]): 2.2 mg/kg; MED (Mus musculus [3]): inactive; MDD50 (Rattus norvegicus): 21 mg/kg

Q: With `CN1CCN(C2=Nc3ccccc3Cn3cccc32)CC1` as the molecule, how does the ED50 (Mus musculus [2]) read?
A: 1 mg/kg

Q: What about the MED (Mus musculus [3]) of the same molecule?
A: inactive

Q: What about the MDD50 (Rattus norvegicus) of the same molecule?
A: 7 mg/kg

Q: For `c1ccc2c(c1)Cn1cccc1C(N1CCNCC1)=N2`, which ED50 (Mus musculus [4]) is on record?
A: 4.7 mg/kg

Q: And the minimal effective dose (Mus musculus [1])?
A: 3.1 mg/kg

Q: How did the ED50 (Mus musculus [2]) turn out when `CN(C)CCCN1c2ccccc2Sc2ccc(Cl)cc21` [CHLORPROMAZINE] was run?
A: 0.6 mg/kg

Q: And the MED (Mus musculus [3])?
A: inactive

Q: What about the MDD50 (Rattus norvegicus) of the same molecule?
A: 2.4 mg/kg

Q: `CN1CCN(C2=Nc3ccc(Cl)cc3Cn3cccc32)CC1` was tested. Which ED50 (Mus musculus [2]) did it give?
A: 16 mg/kg

Q: What about the MED (Mus musculus [3]) of the same molecule?
A: inactive

Q: What about the MDD50 (Rattus norvegicus) of the same molecule?
A: 50 mg/kg

Q: Which ED50 (Mus musculus [2]) does the source give for `CN1CCN(C2=Nc3cc(Cl)ccc3Cn3cccc32)CC1` here?
A: 4 mg/kg

Q: And the MED (Mus musculus [3])?
A: inactive

Q: And the MDD50 (Rattus norvegicus)?
A: 12 mg/kg
